According to ChEMBL document CHEMBL1806360, “Synthesis and biological evaluation of conformationally flexible as well as restricted dimers of monastrol and related dihydropyrimidones” (Eur J Med Chem, 2011):
Converted amounts (≈) assume the structure as drawn. The source made the active and inactive calls. The calls are words filed in the database; no cut-off is given here.

System: HT-29
Assay: Cytotoxicity against human HT-29 cells after 48 hrs by MTT assay
Type: functional, cell-based
Conditions: HT-29, 48 h

Structure (SMILES)	IC50 [µg/mL]
CCOC(=O)C1=C(C)NC(=S)NC1c1ccc(OCCCCOc2ccc(C3NC(=S)NC(C)=C3C(=O)OCC)cc2OC)c(OC)c1 (stereo not given)	> 200
COC(=O)[C@@H]1CCCN1C(=O)C1=C(C)NC(=S)NC1c1cccc(OCCCOc2cccc(C3NC(=S)NC(C)=C3C(=O)N3CCC[C@H]3C(=O)OC)c2)c1 (stereo not given in full)	> 200
CCOC(=O)C1=C(C)NC(=S)NC1c1ccc(OC/C=C\COc2ccc(C3NC(=S)NC(C)=C3C(=O)OCC)cc2OC)c(OC)c1 (stereo not given)	> 200
COC(=O)[C@@H]1CCCN1C(=O)C1=C(C)NC(=S)NC1c1ccc(OC/C=C/COc2ccc(C3NC(=S)NC(C)=C3C(=O)N3CCC[C@H]3C(=O)OC)cc2OC)c(OC)c1 (stereo not given in full)	> 200
COC(=O)[C@@H]1CCCN1C(=O)C1=C(C)NC(=S)NC1c1ccc(OCCCCCOc2ccc(C3NC(=S)NC(C)=C3C(=O)N3CCC[C@H]3C(=O)OC)cc2OC)c(OC)c1 (stereo not given in full)	> 200

System: Klebsiella pneumoniae
Assay: Antibacterial activity against Klebsiella pneumoniae assessed as zone of inhibition at 50 ug/ml by agar plate method
Type: functional, organism-based
Conditions: not given
Summary of the method: (§1)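 Well diffusion on Mueller-Hinton agar. Inoculum from 3–5 colonies was grown in nutrient broth and adjusted to 0.5 McFarland (about 1 × 10⁸ CFU/mL), then swabbed over the plate. Compounds were dissolved in DMSO and added to duplicate 6 mm wells. Plates were incubated 18 h at 37 °C, and inhibition zone diameter was read to the nearest mm. Ciprofloxacin was the positive control and DMSO the negative control.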

Structure (SMILES)	Activity
CCOC(=O)C1=C(C)NC(=S)NC1c1ccc(OCCCCOc2ccc(C3NC(=S)NC(C)=C3C(=O)OCC)cc2OC)c(OC)c1 (stereo not given)	inactive
CCOC(=O)C1=C(C)NC(=S)NC1c1ccc(OC/C=C\COc2ccc(C3NC(=S)NC(C)=C3C(=O)OCC)cc2OC)c(OC)c1 (stereo not given)	inactive

System: Escherichia coli
Assay: Antibacterial activity against Escherichia coli assessed as zone of inhibition at 100 ug/ml by agar plate method
Type: functional
Conditions: read-out: IZ
Summary of the method: as §1

Structure (SMILES)	zone of inhibition at 100 µg/mL [mm]
CCOC(=O)C1=C(C)NC(=S)NC1c1ccc(OCCCCOc2ccc(C3NC(=S)NC(C)=C3C(=O)OCC)cc2OC)c(OC)c1 (stereo not given)	10
CCOC(=O)C1=C(C)NC(=S)NC1c1ccc(OC/C=C\COc2ccc(C3NC(=S)NC(C)=C3C(=O)OCC)cc2OC)c(OC)c1 (stereo not given)	12

System: Staphylococcus epidermidis
Assay: Antibacterial activity against Staphylococcus epidermidis assessed as zone of inhibition at 50 ug/ml by agar plate method
Type: functional, organism-based
Conditions: not given
Summary of the method: as §1

Structure (SMILES)	Activity
CCOC(=O)C1=C(C)NC(=S)NC1c1ccc(OCCCCOc2ccc(C3NC(=S)NC(C)=C3C(=O)OCC)cc2OC)c(OC)c1 (stereo not given)	inactive
CCOC(=O)C1=C(C)NC(=S)NC1c1ccc(OC/C=C\COc2ccc(C3NC(=S)NC(C)=C3C(=O)OCC)cc2OC)c(OC)c1 (stereo not given)	inactive

System: Pseudomonas aeruginosa
Assay: Antibacterial activity against Pseudomonas aeruginosa assessed as zone of inhibition at 100 ug/ml by agar plate method
Type: functional
Conditions: read-out: IZ
Summary of the method: as §1

Structure (SMILES)	zone of inhibition at 100 µg/mL [mm]
CCOC(=O)C1=C(C)NC(=S)NC1c1ccc(OCCCCOc2ccc(C3NC(=S)NC(C)=C3C(=O)OCC)cc2OC)c(OC)c1 (stereo not given)	13
CCOC(=O)C1=C(C)NC(=S)NC1c1ccc(OC/C=C\COc2ccc(C3NC(=S)NC(C)=C3C(=O)OCC)cc2OC)c(OC)c1 (stereo not given)	15

System: A549
Assay: Cytotoxicity against human A549 cells after 48 hrs by MTT assay
Type: functional, cell-based
Conditions: A549, 48 h
Summary of the method: (§2)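 MTT assay. Medium with 10% FBS and 2 mM L-glutamine was DMEM for A431 and Colo-205, RPMI for A549, and MEM for MCF-7. Cultures were preincubated 24 h at 37 °C, 5% CO2. 1 × 10⁴ cells (trypan blue count) were exposed to 200, 100, 50, 25 and 10 concentration levels for 48 h at 37 °C. MTT was added for 4 h, formazan dissolved in DMSO, and A570 read. IC50 was curve-fitted from viability versus untreated cells, three experiments.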

Structure (SMILES)	IC50 [µg/mL]
CCOC(=O)C1=C(C)NC(=S)NC1c1ccc(OCCCCOc2ccc(C3NC(=S)NC(C)=C3C(=O)OCC)cc2OC)c(OC)c1 (stereo not given)	> 200
COC(=O)[C@@H]1CCCN1C(=O)C1=C(C)NC(=S)NC1c1cccc(OCCCOc2cccc(C3NC(=S)NC(C)=C3C(=O)N3CCC[C@H]3C(=O)OC)c2)c1 (stereo not given in full)	175 (≈ 221 µM)
CCOC(=O)C1=C(C)NC(=S)NC1c1ccc(OC/C=C\COc2ccc(C3NC(=S)NC(C)=C3C(=O)OCC)cc2OC)c(OC)c1 (stereo not given)	> 200
COC(=O)[C@@H]1CCCN1C(=O)C1=C(C)NC(=S)NC1c1ccc(OC/C=C/COc2ccc(C3NC(=S)NC(C)=C3C(=O)N3CCC[C@H]3C(=O)OC)cc2OC)c(OC)c1 (stereo not given in full)	158 (≈ 183 µM)
COC(=O)[C@@H]1CCCN1C(=O)C1=C(C)NC(=S)NC1c1ccc(OCCCCCOc2ccc(C3NC(=S)NC(C)=C3C(=O)N3CCC[C@H]3C(=O)OC)cc2OC)c(OC)c1 (stereo not given in full)	150 (≈ 171 µM)

System: Staphylococcus aureus
Assay: Antibacterial activity against Staphylococcus aureus assessed as zone of inhibition at 100 ug/ml by agar plate method
Type: functional
Conditions: read-out: IZ
Summary of the method: as §1

Structure (SMILES)	zone of inhibition at 100 µg/mL [mm]
CCOC(=O)C1=C(C)NC(=S)NC1c1ccc(OCCCCOc2ccc(C3NC(=S)NC(C)=C3C(=O)OCC)cc2OC)c(OC)c1 (stereo not given)	9
CCOC(=O)C1=C(C)NC(=S)NC1c1ccc(OC/C=C\COc2ccc(C3NC(=S)NC(C)=C3C(=O)OCC)cc2OC)c(OC)c1 (stereo not given)	12

System: Escherichia coli
Assay: Antibacterial activity against Escherichia coli assessed as zone of inhibition at 50 ug/ml by agar plate method
Type: functional, organism-based
Conditions: not given
Summary of the method: as §1

Structure (SMILES)	Activity
CCOC(=O)C1=C(C)NC(=S)NC1c1ccc(OCCCCOc2ccc(C3NC(=S)NC(C)=C3C(=O)OCC)cc2OC)c(OC)c1 (stereo not given)	inactive
CCOC(=O)C1=C(C)NC(=S)NC1c1ccc(OC/C=C\COc2ccc(C3NC(=S)NC(C)=C3C(=O)OCC)cc2OC)c(OC)c1 (stereo not given)	inactive

System: A-431
Assay: Cytotoxicity against human A431 cells after 48 hrs by MTT assay
Type: functional, cell-based
Conditions: A-431, 48 h
Summary of the method: as §2

Structure (SMILES)	IC50 [µg/mL]
CCOC(=O)C1=C(C)NC(=S)NC1c1ccc(OCCCCOc2ccc(C3NC(=S)NC(C)=C3C(=O)OCC)cc2OC)c(OC)c1 (stereo not given)	185 (≈ 265 µM)
COC(=O)[C@@H]1CCCN1C(=O)C1=C(C)NC(=S)NC1c1cccc(OCCCOc2cccc(C3NC(=S)NC(C)=C3C(=O)N3CCC[C@H]3C(=O)OC)c2)c1 (stereo not given in full)	190 (≈ 240 µM)
CCOC(=O)C1=C(C)NC(=S)NC1c1ccc(OC/C=C\COc2ccc(C3NC(=S)NC(C)=C3C(=O)OCC)cc2OC)c(OC)c1 (stereo not given)	170 (≈ 244 µM)
COC(=O)[C@@H]1CCCN1C(=O)C1=C(C)NC(=S)NC1c1ccc(OC/C=C/COc2ccc(C3NC(=S)NC(C)=C3C(=O)N3CCC[C@H]3C(=O)OC)cc2OC)c(OC)c1 (stereo not given in full)	34 (≈ 39.4 µM)
COC(=O)[C@@H]1CCCN1C(=O)C1=C(C)NC(=S)NC1c1ccc(OCCCCCOc2ccc(C3NC(=S)NC(C)=C3C(=O)N3CCC[C@H]3C(=O)OC)cc2OC)c(OC)c1 (stereo not given in full)	125 (≈ 142 µM)

System: MCF7
Assay: Cytotoxicity against human MCF7 cells after 48 hrs by MTT assay
Type: functional, cell-based
Conditions: MCF7, 48 h
Summary of the method: as §2

Structure (SMILES)	IC50 [µg/mL]
CCOC(=O)C1=C(C)NC(=S)NC1c1ccc(OCCCCOc2ccc(C3NC(=S)NC(C)=C3C(=O)OCC)cc2OC)c(OC)c1 (stereo not given)	178 (≈ 255 µM)
COC(=O)[C@@H]1CCCN1C(=O)C1=C(C)NC(=S)NC1c1cccc(OCCCOc2cccc(C3NC(=S)NC(C)=C3C(=O)N3CCC[C@H]3C(=O)OC)c2)c1 (stereo not given in full)	175 (≈ 221 µM)
CCOC(=O)C1=C(C)NC(=S)NC1c1ccc(OC/C=C\COc2ccc(C3NC(=S)NC(C)=C3C(=O)OCC)cc2OC)c(OC)c1 (stereo not given)	84 (≈ 121 µM)
COC(=O)[C@@H]1CCCN1C(=O)C1=C(C)NC(=S)NC1c1ccc(OC/C=C/COc2ccc(C3NC(=S)NC(C)=C3C(=O)N3CCC[C@H]3C(=O)OC)cc2OC)c(OC)c1 (stereo not given in full)	60 (≈ 69.5 µM)
COC(=O)[C@@H]1CCCN1C(=O)C1=C(C)NC(=S)NC1c1ccc(OCCCCCOc2ccc(C3NC(=S)NC(C)=C3C(=O)N3CCC[C@H]3C(=O)OC)cc2OC)c(OC)c1 (stereo not given in full)	55 (≈ 62.6 µM)

System: COLO 205
Assay: Cytotoxicity against human COLO205 cells after 48 hrs by MTT assay
Type: functional, cell-based
Conditions: COLO 205, 48 h
Summary of the method: as §2

Structure (SMILES)	IC50 [µg/mL]
CCOC(=O)C1=C(C)NC(=S)NC1c1ccc(OCCCCOc2ccc(C3NC(=S)NC(C)=C3C(=O)OCC)cc2OC)c(OC)c1 (stereo not given)	> 200
COC(=O)[C@@H]1CCCN1C(=O)C1=C(C)NC(=S)NC1c1cccc(OCCCOc2cccc(C3NC(=S)NC(C)=C3C(=O)N3CCC[C@H]3C(=O)OC)c2)c1 (stereo not given in full)	> 200
CCOC(=O)C1=C(C)NC(=S)NC1c1ccc(OC/C=C\COc2ccc(C3NC(=S)NC(C)=C3C(=O)OCC)cc2OC)c(OC)c1 (stereo not given)	120 (≈ 172 µM)
COC(=O)[C@@H]1CCCN1C(=O)C1=C(C)NC(=S)NC1c1ccc(OC/C=C/COc2ccc(C3NC(=S)NC(C)=C3C(=O)N3CCC[C@H]3C(=O)OC)cc2OC)c(OC)c1 (stereo not given in full)	69 (≈ 80 µM)
COC(=O)[C@@H]1CCCN1C(=O)C1=C(C)NC(=S)NC1c1ccc(OCCCCCOc2ccc(C3NC(=S)NC(C)=C3C(=O)N3CCC[C@H]3C(=O)OC)cc2OC)c(OC)c1 (stereo not given in full)	142 (≈ 162 µM)

System: Staphylococcus epidermidis
Assay: Antibacterial activity against Staphylococcus epidermidis assessed as zone of inhibition at 100 ug/ml by agar plate method
Type: functional
Conditions: read-out: IZ
Summary of the method: as §1

Structure (SMILES)	zone of inhibition at 100 µg/mL [mm]
CCOC(=O)C1=C(C)NC(=S)NC1c1ccc(OCCCCOc2ccc(C3NC(=S)NC(C)=C3C(=O)OCC)cc2OC)c(OC)c1 (stereo not given)	12
CCOC(=O)C1=C(C)NC(=S)NC1c1ccc(OC/C=C\COc2ccc(C3NC(=S)NC(C)=C3C(=O)OCC)cc2OC)c(OC)c1 (stereo not given)	18

System: Bacillus subtilis
Assay: Antibacterial activity against Bacillus subtilis assessed as zone of inhibition at 100 ug/ml by agar plate method
Type: functional
Conditions: read-out: IZ
Summary of the method: as §1

Structure (SMILES)	zone of inhibition at 100 µg/mL [mm]
CCOC(=O)C1=C(C)NC(=S)NC1c1ccc(OCCCCOc2ccc(C3NC(=S)NC(C)=C3C(=O)OCC)cc2OC)c(OC)c1 (stereo not given)	15
CCOC(=O)C1=C(C)NC(=S)NC1c1ccc(OC/C=C\COc2ccc(C3NC(=S)NC(C)=C3C(=O)OCC)cc2OC)c(OC)c1 (stereo not given)	13

System: Nucleic Acid
Assay: Binding affinity to calf thymus DNA assessed as change in melting temperature at compound to DNA ratio of 1:5 after 18 hrs at pH 7
Type: nucleic-acid assay
Conditions: Bos taurus
Summary of the method: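 Thermal melting of calf thymus DNA in 10 mM sodium phosphate with 1 mM Na2EDTA, pH 7.00. Compound was added from DMSO stock at a fixed 1:5 compound:DNA molar ratio. The mix was incubated 18 h at 37 °C, then A260 was monitored while heating at 1 °C/min over 40–90 °C. ΔTm is relative to DNA alone.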

Structure (SMILES)	ΔTm [°C]
COC(=O)[C@@H]1CCCN1C(=O)C1=C(C)NC(=S)NC1c1ccc(OC/C=C/COc2ccc(C3NC(=S)NC(C)=C3C(=O)N3CCC[C@H]3C(=O)OC)cc2OC)c(OC)c1 (stereo not given in full)	2.8

System: Klebsiella pneumoniae
Assay: Antibacterial activity against Klebsiella pneumoniae assessed as zone of inhibition at 100 ug/ml by agar plate method
Type: functional
Conditions: read-out: IZ
Summary of the method: as §1

Structure (SMILES)	zone of inhibition at 100 µg/mL [mm]
CCOC(=O)C1=C(C)NC(=S)NC1c1ccc(OCCCCOc2ccc(C3NC(=S)NC(C)=C3C(=O)OCC)cc2OC)c(OC)c1 (stereo not given)	5

System: Bacillus subtilis
Assay: Antibacterial activity against Bacillus subtilis assessed as zone of inhibition at 50 ug/ml by agar plate method
Type: functional, organism-based
Conditions: not given
Summary of the method: as §1

Structure (SMILES)	Activity
CCOC(=O)C1=C(C)NC(=S)NC1c1ccc(OCCCCOc2ccc(C3NC(=S)NC(C)=C3C(=O)OCC)cc2OC)c(OC)c1 (stereo not given)	inactive
CCOC(=O)C1=C(C)NC(=S)NC1c1ccc(OC/C=C\COc2ccc(C3NC(=S)NC(C)=C3C(=O)OCC)cc2OC)c(OC)c1 (stereo not given)	inactive
